pIC50: −log10 of the molar value. Calls of active or inactive are those of the source. No cut-off for these calls is given here.
Tests used:
[1] = biological target: T1, Bromodomain-containing protein 4 (Homo sapiens, UniProt O60885); experiment: Inhibition of human His-tagged BRD4 BD1 (49 to 170 residues) at 30 uM using H-SGRGK(Ac)GGK(Ac)GLGK-(Ac)GGAK(Ac)RHRK(Biotin)-OH as substrate preincubated for 30 mins followed by substrate addition measured after 30 mins by TR-FRET assay relative to control
Method in brief: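 BRD4 bromodomain 1 was tested using a TR-FRET assay kit. Percent inhibition was measured at a single concentration of 30, in triplicate, and reported as mean ± SD.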

[2] = (§1) Cytotoxicity against human HL60 cells assessed as decrease in cell viability after 24 hrs by MTT assay; format: functional, cell-based; details: HL-60, 24 h
[3] = biological target: T1, Bromodomain-containing protein 4; experiment: Inhibition of human BRD4 BD2 (342 to 460 residues) at 30 uM preincubated for 30 mins followed by substrate addition measured after 30 mins by TR-FRET assay
[4] = Cytotoxicity against human MV4-11 cells assessed as decrease in cell viability after 24 hrs by MTT assay; format: functional, cell-based; details: MV4-11, 24 h
[5] = biological target: T1, Bromodomain-containing protein 4; experiment: Inhibition of human BRD4 BD2 (342 to 460 residues) at 30 uM preincubated for 30 mins followed by substrate addition measured after 30 mins by TR-FRET assay relative to control
Method in brief: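 BRD4 BD2 percent inhibition was measured at a single concentration of 30, in triplicate, and reported as mean ± SD.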

[6] = biological target: T1, Bromodomain-containing protein 4; experiment: Inhibition of human His-tagged BRD4 BD1 (49 to 170 residues) using H-SGRGK(Ac)GGK(Ac)GLGK-(Ac)GGAK(Ac)RHRK(Biotin)-OH as substrate preincubated for 30 mins followed by substrate addition measured after 30 mins by TR-FRET assay
[7] = (§2) Cytotoxicity against human U937 cells assessed as decrease in cell viability after 24 hrs by MTT assay; format: functional, cell-based; details: U-937, 24 h
HL-60 [8] = experiment: Induction of apoptosis in human HL60 cells assessed as late apoptotic cells at 5 uM by annexin V-FITC/propidium iodide staining-based flow cytometric analysis (reference value: 6.92%); format: functional
HL-60 [9] = experiment: as §1; format: functional, cell-based
[10] = Downregulation of BRD4 expression in human HL60 cells at 1 to 10 uM after 24 hrs by Western blot method; format: functional, cell-based; details: HL-60
Method in brief: (§3)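 HL-60 cells were treated for 24 h. Lysates were then immunoblotted for Bax, Bcl-2, pro-caspase 3, active caspase 3 and Brd4.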

HL-60 [11] = experiment: Induction of apoptosis in human HL60 cells assessed as caspase-3 cleavage at 1 to 10 uM after 24 hrs by Western blot method; format: functional, cell-based; method in brief: as §3
[12] = Induction of apoptosis in human HL60 cells assessed as upregulation of Bax expression at 1 to 10 uM after 24 hrs by Western blot method; format: functional, cell-based; details: HL-60; method in brief: as §3
HL-60 [13] = experiment: Induction of apoptosis in human HL60 cells assessed as necrotic cells at 5 uM by annexin V-FITC/propidium iodide staining-based flow cytometric analysis (reference value: 0.13%); format: functional
HL-60 [14] = experiment: Induction of apoptosis in human HL60 cells assessed as early apoptotic cells at 5 uM by annexin V-FITC/propidium iodide staining-based flow cytometric analysis (reference value: 8.23%); format: functional
HL-60 [15] = experiment: Induction of apoptosis in human HL60 cells assessed as necrotic cells at 10 uM by annexin V-FITC/propidium iodide staining-based flow cytometric analysis (reference value: 0.13%); format: functional
HL-60 [16] = experiment: Induction of morphological changes in human HL60 cells at 1 to 10 uM after 24 hrs by Hoechst 33258 staining-based fluorescence microscopy; format: functional, cell-based
Method in brief: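 HL-60 cells were cultured with different concentrations and stained with Hoechst 33258. Apoptotic nuclear morphology was examined under an inverted microscope.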

HL-60 [17] = experiment: Induction of apoptosis in human HL60 cells assessed as early apoptotic cells at 1 uM by annexin V-FITC/propidium iodide staining-based flow cytometric analysis (reference value: 8.23%); format: functional
HL-60 [18] = experiment: Induction of apoptosis in human HL60 cells assessed as downregulation of Bcl-2 expression at 1 to 10 uM after 24 hrs by Western blot method; format: functional, cell-based; method in brief: as §3
HL-60 [19] = experiment: Induction of apoptosis in human HL60 cells assessed as viable cells at 5 uM by annexin V-FITC/propidium iodide staining-based flow cytometric analysis (reference value: 84.22%); format: functional; details: read-out: Activity
HL-60 [20] = experiment: Induction of apoptosis in human HL60 cells assessed as early apoptotic cells at 10 uM by annexin V-FITC/propidium iodide staining-based flow cytometric analysis (reference value: 8.23%); format: functional
HL-60 [21] = experiment: Induction of apoptosis in human HL60 cells assessed as viable cells at 10 uM by annexin V-FITC/propidium iodide staining-based flow cytometric analysis (reference value: 84.22%); format: functional; details: read-out: Activity
HL-60 [22] = experiment: Induction of apoptosis in human HL60 cells assessed as viable cells at 1 uM by annexin V-FITC/propidium iodide staining-based flow cytometric analysis (reference value: 84.22%); format: functional; details: read-out: Activity
HL-60 [23] = experiment: Induction of apoptosis in human HL60 cells assessed as late apoptotic cells at 10 uM by annexin V-FITC/propidium iodide staining-based flow cytometric analysis (reference value: 6.92%); format: functional
U-937 = experiment: as §2; format: functional, cell-based
HL-60 [24] = experiment: Induction of apoptosis in human HL60 cells assessed as necrotic cells at 1 uM by annexin V-FITC/propidium iodide staining-based flow cytometric analysis (reference value: 0.13%); format: functional
HL-60 [25] = experiment: Induction of apoptosis in human HL60 cells assessed as late apoptotic cells at 1 uM by annexin V-FITC/propidium iodide staining-based flow cytometric analysis (reference value: 6.92%); format: functional

Cc1noc(C)c1NC(=O)c1ccccc1
inhibition [1]: < 20%

Cc1noc(C)c1NC(=O)c1cccc(-c2ccccc2)c1
inhibition [1]: 46.2%

O=C1CCN(C(=O)c2ccc3ccccc3c2)c2ccccc2N1
inhibition [1]: 25.3%

COc1cc(C(=O)N2CCC(=O)Nc3ccccc32)cc(-c2ccccc2)c1
pIC50 [2]: 5.08
pIC50 [3]: 5.04
pIC50 [4]: 5.02
inhibition [5]: 67.1%
pIC50 [6]: 5.56
pIC50 [7]: 4.74
inhibition [1]: 88.8%

O=C1CCN(C(=O)c2cccnc2)c2ccccc2N1
inhibition [1]: 45.2%

CC1C(=O)Nc2ccccc2N1C(=O)c1cccnc1 (stereo not drawn)
inhibition [1]: < 20%

CC1C(=O)Nc2ccccc2N1C(=O)c1cccc(-c2ccccc2)c1 (stereo not drawn)
pIC50 [2]: 4.94
pIC50 [3]: < 4.70
pIC50 [4]: 4.88
inhibition [5]: 23.1%
pIC50 [6]: 5.13
pIC50 [7]: < 4.70
inhibition [1]: 72.4%

COc1cc(C(=O)n2ccc3c2CCCC3=O)cc(-c2ccccc2)c1
inhibition [1]: 22.8%

O=C1CCCc2c1ccn2C(=O)c1cccnc1
inhibition [1]: 34.2%

O=C1CCCc2c1ccn2C(=O)c1cccc(-c2ccccc2)c1
inhibition [1]: 32.1%

O=C1CCN(C(=O)c2ccccc2)c2ccccc2N1
inhibition [1]: 32.4%

Cc1sc2c(c1C)C(c1ccc(Cl)cc1)=N[C@@H](CC(=O)OC(C)(C)C)c1nnc(C)n1-2
pIC50 [2]: 5.28
pIC50 [4]: 5.19
pIC50 [7]: < 4.70

CC1C(=O)Nc2ccccc2N1C(=O)c1ccc2ccccc2c1 (stereo not drawn)
inhibition [1]: < 20%

O=C1CCCc2c1ccn2C(=O)c1ccccc1
inhibition [1]: < 20%

COc1cc(OC)c2c(=O)[nH]c(-c3cc(C)c(OCCO)c(C)c3)nc2c1 [APABETALONE]
pIC50 [2]: < 4.70
pIC50 [4]: < 4.70
pIC50 [7]: < 4.70

Cc1noc(C)c1NC(=O)c1cccnc1
inhibition [1]: 32.6%

COc1cc(C(=O)Nc2c(C)noc2C)cc(-c2ccccc2)c1
pIC50 [2]: 4.77
pIC50 [3]: < 4.70
pIC50 [4]: 4.72
inhibition [5]: 36.3%
pIC50 [6]: 5.08
pIC50 [7]: < 4.70
inhibition [1]: 64.5%

COc1ccccc1S(=O)(=O)Nc1ccc2c(c1)CN(C)C(=O)N2
pIC50 [2]: 5.66
pIC50 [4]: 5.11
pIC50 [7]: < 4.70

O=C1CCN(C(=O)c2cccc(-c3ccccc3)c2)c2ccccc2N1
Activity (HL-60 [8]): 32.51%
pIC50 [2]: 5.40
Activity (HL-60 [9]): Dose-dependent effect
Activity [10]: Active
Activity (HL-60 [11]): Active
Activity [12]: Active
pIC50 [3]: 4.95
Activity (HL-60 [13]): 0.9%
Activity (HL-60 [14]): 21.63%
Activity (HL-60 [15]): 1.96%
Activity (HL-60 [16]): Active
Activity (HL-60 [17]): 10.15%
pIC50 [4]: 5.38
Activity (HL-60 [18]): Active
viability at 5 µM (HL-60 [19]): 45%
Activity (HL-60 [20]): 17.73%
inhibition [5]: 54.2%
viability at 10 µM (HL-60 [21]): 34.9%
pIC50 [6]: 5.90
viability at 1 µM (HL-60 [22]): 81.4%
Activity (HL-60 [23]): 45.46%
pIC50 [7]: < 4.70
Activity (U-937): Dose-dependent effect
inhibition [1]: 96.1%
Activity (HL-60 [24]): 0.11%
Activity (HL-60 [25]): 8.32%

CC1C(=O)Nc2ccccc2N1C(=O)c1ccccc1 (stereo not drawn)
inhibition [1]: < 20%

O=C1CCCc2c1ccn2C(=O)c1ccc2ccccc2c1
inhibition [1]: 23.1%

COc1cc(C(=O)N2c3ccccc3NC(=O)C2C)cc(-c2ccccc2)c1 (stereo not drawn)
pIC50 [2]: 5.03
pIC50 [3]: < 4.70
pIC50 [4]: 4.75
inhibition [5]: 36.2%
pIC50 [6]: 5.20
pIC50 [7]: < 4.70
inhibition [1]: 88.7%

Cc1noc(C)c1NC(=O)c1ccc2ccccc2c1
inhibition [1]: 23.1%

— ChEMBL document CHEMBL3856216, “Development of 4,5-dihydro-benzodiazepinone derivatives as a new chemical series of BRD4 inhibitors” (Eur J Med Chem, 2016)
